TAAR1 agonist: human TAAR1 agonism | Q96RJ0 | CHO RD-HGA16 TAAR1, Fluo-8 calcium fluorescence; vehicle wells 0%, saturating PEA agonist 100% | activation, % at 3 µM | 360,000 compounds, 0.99% hits | AID 624467;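 active = activation above the mean activation of all test compounds in the run plus 3 SD, cut at about 38% in these data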
Target sequence (Q96RJ0 whole entry, looked up): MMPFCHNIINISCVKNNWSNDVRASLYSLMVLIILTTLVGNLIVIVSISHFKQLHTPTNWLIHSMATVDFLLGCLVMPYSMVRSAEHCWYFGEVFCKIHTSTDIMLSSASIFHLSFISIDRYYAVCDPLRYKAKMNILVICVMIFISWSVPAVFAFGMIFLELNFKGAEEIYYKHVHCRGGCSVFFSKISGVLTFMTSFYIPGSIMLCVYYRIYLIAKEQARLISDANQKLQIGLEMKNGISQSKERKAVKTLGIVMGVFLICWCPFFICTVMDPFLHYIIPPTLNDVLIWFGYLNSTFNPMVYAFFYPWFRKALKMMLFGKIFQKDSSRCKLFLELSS
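Repeats: no replicates (n 1) | Material: CHO-derived RD-HGA16 cells with stable Gα16 and human TAAR1 | Technique: Kinetic Fluo-8 calcium fluorescence | Schedule: 17-24 h seeding, 75 min 37 °C dye, 30 min RT | Evaluation: % activation from peak over basal fluorescence ratio, DMSO-to-PEA scaled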
CHRM1 antagonist: blocks human M1 muscarinic receptor; P11229; CHO-K1 hM1, Fluo-8 calcium fluorescence, ACh EC80 antagonist; inhibition, % at 3 µM; 360,000 compounds, 1.3% hits; AID 588852;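 active = percent inhibition above its own plate's cutoff, namely the mean of that plate's compound wells plus 3 SD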;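 note: peak over basal fluorescence ratio during 140 s after agonist addition; 0% = ACh EC80 plus DMSO and 100% = DMSO alone without agonist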
TAAR1 antagonist: human TAAR1 antagonism. Q96RJ0. CHO RD-HGA16 TAAR1, Fluo-8 calcium fluorescence, antagonist. inhibition, % at 3 µM. 360,000 compounds, 1.5% hits. AID 624466;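 active = inhibition above a per-plate cutoff, the mean inhibition of test compounds on that plate plus 3 SD, cut at about 49% in these data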;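 note: 0% = DMSO plus EC80 beta-PEA response and 100% = DMSO alone without agonist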
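test system = CHO RD-HGA16 cells bearing hTAAR1 | replication = singlicate | controls = DMSO-only wells and EC80 β-PEA-stimulated wells | reagent = EC80 β-phenethylamine stimulus | read-out basis = percent inhibition of PEA-evoked calcium signal, max/basal emission ratio | schedule = seeding 17-24 h prior, 75-min 37 °C, 30-min RT dye loading | signal = kinetic Fluo-8 calcium fluorescence measurement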
CHRM1 PAM: potentiates human M1 receptor response to acetylcholine | activation, % at 3 µM | CHO-K1 hM1, Fluo-8 calcium fluorescence, ACh EC20; 0% = ACh EC20, 100% = maximal ACh | P11229 | 360,000 compounds, 0.088% hits | AID 588819; in the data active = activation above about 19%, passing the limit was not always enough
m5-HT2A agonist: mouse HTR2A agonism via beta-arrestin recruitment | CHO-K1 mHTR2A beta-arrestin complementation, luminescence; percent of 30 µM serotonin response | activation, % at 7.6 µM | 360,000 compounds, 0.66% hits;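 active = activation above a run cutoff, the mean activation of all tested compounds plus 3 SD, cut at about 14% in these data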;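 note: 0% = plate median of compound wells and 100% = 30 µM serotonin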
CHRM1 agonist: activates human CHRM1 receptor | P11229 | CHO-K1 hM1, Fluo-8 calcium fluorescence, agonist mode; 0% DMSO, 100% acetylcholine EC100 | activation, % at 3 µM | 360,000 compounds, 0.33% hits;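 active = activation above the run's mean compound activation plus 3 SD, cut at about 16% in these data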;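 note: peak over basal fluorescence ratio within a 140 s kinetic read after compound addition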
An asterisk follows results filed as active; x = no result shown. Rows were chosen to be rich in hits. Some 3.9% of all compounds tested hit in one or more screens of this group.

SMILES	TAAR1 agonist	CHRM1 antagonist	TAAR1 antagonist	CHRM1 PAM	m5-HT2A agonist	CHRM1 agonist
C(#Cc1ccccc1)CN1CCN(c2ccccn2)CC1	-0.1	-7.0	-1.8	2.4	1.8	-2.9
C[N+]1(CC(=O)Nc2ccccc2Cl)CCN(C(=O)c2cccs2)CC1	11.1	33.3*	-11.2	-12.2	-1.3	-4.8
COc1cccc(CNc2nc(NCC3CC3)nc3ccsc23)c1OC	13.2	34.6	4.3	-27.3	-6.4	-4.0
CN(C)c1ccc(/C=C(\C#N)C(=O)Nc2nc3c(s2)CCN(Cc2ccccc2)C3)cc1	23.8	34.7*	41.5	-11.5	0.7	20.9*
CCOc1cc(/C=C2\SC(=S)N(C(C(=O)O)c3ccccc3)C2=O)ccc1O (stereo unspecified)	18.2	8.7	1.5	-1.5	-12.4	19.1*
CC(=O)c1c(C)[nH]c(C(=O)COC(=O)CNS(=O)(=O)c2ccccc2)c1C	6.8	-9.7	-0.1	6.8	6.1	-2.5
Cc1ccc(C(=O)N2CCC[C@@H]2C(=O)N2CCC[C@H]2C(=O)NCc2ccccc2)cc1	-2.4	x	-1.7	x	x	x
CC(OC(=O)CCN=C1NS(=O)(=O)c2ccccc21)C(=O)Nc1ccc(F)c(F)c1F (stereo unspecified)	1.6	-15.6	-11.0	20.8	-2.5	-0.1
O=C(c1sc(N2CCOCC2)nc1-c1ccccc1)N1CCCCC1	-0.7	-1.0	-5.1	-3.9	-2.1	0.2
O=[N+]([O-])c1ccc(COc2ccc(CNc3ccccc3)cc2)cc1	5.7	26.0*	16.1	-22.9	-3.6	-10.4
Cc1ccc(-n2c(-c3ccc(Cl)cc3)c[n+]3c2CCC3)cc1	1.4	7.8	-19.7	-5.2	-1.8	-6.7
c1ccc(C(c2ccccc2)c2noc(CN3CCN(C4CCCC4)CC3)n2)cc1	4.2	60.0*	-2.5	-30.1	-3.6	-13.5
O=C1CCCN1CCCNc1nc(NCc2cccs2)nc2ccsc12	92.4*	67.7*	98.8*	-32.6	0.9	68.7*
O=C(Nc1oc2ccccc2c(=O)c1-c1ccccc1)c1ccco1	5.2	-6.3	-31.8	3.7	8.3	-1.1
Cc1cc(=O)n2nc(N3CCCC(C(=O)N4CCc5ccccc54)C3)sc2n1 (stereo unspecified)	x	96.7*	x	-23.1	2.2	-6.2
COc1ccc(-[n+]2c(C)cc(/C=C3\Sc4ccccc4N3C)cc2C)cc1	31.8	80.8*	62.3*	-26.5	-0.1	12.0
CCOC(=O)c1ccc(NC(=O)N2CCN(c3cccc(OC)c3)CC2)cc1	13.0	44.4*	29.2	-7.0	3.2	-0.8
CCn1c(=O)c(=O)[nH]c2cc(C(=O)NC(C)c3ccc(S(N)(=O)=O)cc3)ccc21 (stereo unspecified)	3.1	-6.4	-8.1	3.3	1.6	-3.5
Cc1sc2ncnc(OCC(=O)NC3CCS(=O)(=O)C3)c2c1C (stereo unspecified)	2.1	-5.5	-16.4	4.3	-2.9	-1.8
COc1ccc(CCN2C(=O)N[C@@H](C(C)C)C2=O)cc1	0.8	2.3	-4.2	6.8	4.4	0.0
CCOc1ccc(Br)cc1/C(C)=N\NC1=NCCN1	19.3	62.8*	11.3	-16.6	-4.4	10.6
NC(=O)c1ccsc1NC(=O)COC(=O)c1cnccn1	0.3	-4.0	24.0	16.3	3.6	4.5
Cc1cc(NC(=O)CSc2nnnn2-c2ccccc2C)no1	3.4	28.2*	0.2	-12.9	-3.8	-1.2
CCCOc1ccc(CSc2nc3ccccc3[nH]2)cc1	8.2	38.2*	24.9	-27.4	-5.5	-3.4
COc1ccccc1CNc1nc(Nc2ccc(C)cc2C)c2sccc2n1	3.4	25.9	28.7	-14.0	-17.4	-3.0
SMILES	TAAR1 agonist	CHRM1 antagonist	TAAR1 antagonist	CHRM1 PAM	m5-HT2A agonist	CHRM1 agonist
CC(C)(C)OC(=O)NCCCC[C@H](NC(=O)c1nc[nH]c1C(=O)NCc1ccccc1)C(=O)OC(C)(C)C	14.7	-0.9	28.3	-2.6	-1.0	-4.9
CCN(c1ccccc1)S(=O)(=O)c1cccc(C(=O)NCc2ccncc2)c1	1.9	-13.5	-31.6	8.8	-0.8	-3.0
COc1ccc(NC(=O)N(C)C[C@H]2Oc3c(NC(=O)Nc4ccc(C(F)(F)F)cc4)cccc3C(=O)N([C@H](C)CO)C[C@@H]2C)cc1	30.9	29.4	72.9*	-13.2	23.1*	-0.6
CC1CCN(CCCCOc2ccc(C(C)(C)C)cc2)CC1	31.8	59.5*	-19.8	-28.7	-13.4	-6.0
Cn1ccnc1C1CCCCN1Cc1nc(Cc2ccccc2F)no1 (stereo unspecified)	1.3	98.6*	-20.1	-25.9	-1.6	-6.7
Cc1ccccc1S(=O)(=O)Oc1cccc2c(O)cccc12	-0.8	-4.2	1.4	1.2	-9.2	-4.1
COC(=O)c1ccc(-c2noc(CN3CCCCC3c3nccn3C)n2)cc1 (stereo unspecified)	-0.6	35.3*	-11.5	-34.3	2.0	-13.7
Cc1ccccc1C1c2[nH]c3ccccc3c2CCN1CCCn1cccn1 (stereo unspecified)	-0.7	90.7*	-20.2	-23.4	-2.9	-6.8
CCOc1ccccc1N(C)C(=O)CCS(=O)(=O)c1ccc2c(c1)NC(=O)CO2	1.2	1.2	-4.4	3.4	-2.5	-2.4
O=C(CSc1nnc(-c2cccnc2)s1)Nc1ccnc2ccccc12	9.8	34.4*	31.5	-13.6	4.2	-2.3
Cn1c(=O)c(C#N)c(-c2ccc(F)cc2)c2cc(C(=O)c3cc(Cl)cc(Cl)c3O)cnc21	4.1	31.4*	-33.6	-11.8	-4.1	3.5
N/C(=N\N=C/c1ccc(Br)cc1)N/N=C\c1ccc(Br)cc1	8.2	-3.3	-1.6	2.7	-0.9	-4.6
CCc1nnc(NC(=O)C2c3ccccc3Oc3ccccc32)s1	51.2*	36.5*	-24.4	-19.0	-3.9	1.4
CCc1nnc(NC(=O)CSc2nnc3nc(C)cc(C)n23)s1	-1.6	-3.3	-8.7	9.8	6.3	-6.2
CC1CCN(CCOc2ccc(OCc3ccccc3)cc2)CC1	16.0	61.4*	1.4	-24.6	-5.9	-10.7
COc1ccc(-c2csc(C(NC(C)=O)c3cccc(F)c3)n2)cc1 (stereo unspecified)	3.1	-14.5	-6.8	19.4	1.7	4.5
CN1CCN(c2nc3c(c(=O)[nH]c(=O)n3C)n2CCCSc2nnnn2-c2ccccc2)CC1	0.8	0.2	-3.3	-3.2	-1.3	-7.7
CCOC(=O)Cc1ccc(Nc2nc(NCCOC)nc3ccsc23)cc1	3.6	42.1*	34.7	-30.3	-6.7	-4.7
O=C(O)c1ccc(NS(=O)(=O)c2cccc(C(=O)Nc3cccc(C(=O)O)c3)c2)cc1	-0.3	-8.7	-19.5	7.7	-4.4	2.4
CCC(Sc1ccc(Cl)cc1)C(=O)Nc1nnc(-c2cccc([N+](=O)[O-])c2)s1 (stereo unspecified)	4.9	-9.2	-3.1	5.2	12.6	19.9*
C=CCNC(=O)c1cccc2c1C(=O)c1ccc(N3CCOCC3)cc1S2(=O)=O	10.8	-4.0	-2.6	5.5	-3.7	2.1
Cc1ccc(CCNC(=O)C2CCN(S(=O)(=O)c3cccc4cccnc34)CC2)cc1	8.1	1.4	29.1	0.5	0.0	2.4
O=Cc1ccc(OCC(=O)Nc2ccccc2C(F)(F)F)cc1	-0.5	6.6	7.9	1.5	0.0	-5.1
C[C@@H](C(=O)Nc1nccs1)N1C(=O)C2CC=CCC2C1=O (stereo partly specified)	1.8	-15.7	-19.8	8.7	4.9	-2.3
COc1ccc(CNc2ncnc3sccc23)cc1	-0.6	31.2*	4.1	-19.0	-9.7	-1.4
CCC(=O)c1ccc(OCc2ccc(C(=O)c3ccccc3)cc2)cc1	2.7	51.0*	45.2	-18.8	-1.9	-3.1
